procasp7 counter = counter-screen: procaspase-7 (human) activation; P55210; recombinant procaspase-7, Ac-DEVD-pNA absorbance 405 nm; D23A/D198A/D206A triple mutant, cannot self-cleave; scale: DMSO 0, 5 µM enzyme 100; activation, % at 8.5 µM; actives 0.093% (n = 330,000);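 active = percent activation above the screen-wide mean plus 3 SD, cut at about 25% in these data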
Target sequence (P55210 whole entry D23A/D198A/D206A): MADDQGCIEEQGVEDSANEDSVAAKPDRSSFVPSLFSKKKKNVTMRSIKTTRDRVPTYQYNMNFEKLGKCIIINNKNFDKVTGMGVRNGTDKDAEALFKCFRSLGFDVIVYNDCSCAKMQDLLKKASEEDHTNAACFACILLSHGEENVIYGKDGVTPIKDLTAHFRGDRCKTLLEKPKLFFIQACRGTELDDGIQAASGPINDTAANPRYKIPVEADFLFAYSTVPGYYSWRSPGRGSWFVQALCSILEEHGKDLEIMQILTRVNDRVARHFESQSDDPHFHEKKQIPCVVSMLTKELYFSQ
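Replicates: singlicate. Assay system: Procaspase-7 triple mutant (PC-7 D3A). Signal: 405 nm absorbance of p-nitroaniline. Times: 1 h preincubation, 2 h reaction. Buffer or medium: Zinc-free HEPES pH 7.4 with 300 mM NaCl, 0.01% Triton X-100. Also added: DEVD-pNA substrate. Benchmarks: DMSO wells as 0%, DMSO with 5 µM added PC-7 as 100%.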
proCasp3 act = procaspase-3 (human) activation; recombinant procaspase-3 D3A, Ac-DEVD-pNA absorbance 405 nm; activation, % at 8.5 µM; AID 463141; P42574; actives 0.11% (n = 330,000);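 active = activation above the mean of all tested compounds plus 3 SD, cut at about 21% in these data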
Target sequence (P42574 whole entry D9A/D28A/D175A): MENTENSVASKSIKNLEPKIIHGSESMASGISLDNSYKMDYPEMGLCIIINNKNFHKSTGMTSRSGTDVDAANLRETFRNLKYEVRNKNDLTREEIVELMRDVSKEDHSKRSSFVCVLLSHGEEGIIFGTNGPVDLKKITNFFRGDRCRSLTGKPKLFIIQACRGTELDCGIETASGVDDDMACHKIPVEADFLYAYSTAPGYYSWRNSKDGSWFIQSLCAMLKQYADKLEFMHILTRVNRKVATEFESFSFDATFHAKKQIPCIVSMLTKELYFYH
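Assay system – Procaspase-3 D3A mutant, all three cleavage aspartates alanine · Controls – DMSO-only low control, 5 µM PC-3 D3A high control · Schedule – 1 h compound preincubation, 2 h substrate hydrolysis at 25 °C · Signal – 405 nm absorbance of p-nitroaniline, reads at 0 and 120 min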
GRIN3A LBD mod = modulates the human NR3A ligand-binding domain. Tm shift relative to glycine control, % at 25 µM. NR3A LBD differential scanning fluorimetry, Tm shift; 0% = protein alone, 100% = glycine-bound protein. actives 2.5% (n = 340,000);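 active = melting temperature shift of at least 10% of the positive control shift, at one fixed dose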
MPTP inh = permeability transition pore inhibition. isolated mouse mitochondria, Ca2+ swelling absorbance, 30 min. actives 1.4% (n = 360,000). AID 602449. inhibition, % at 10 µM;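 active = inhibition of 50% or more, scaled per plate between neutral and stimulator controls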
aDG glyco act = alpha-DG glycosylation activation; Pro5-aDG cells, alpha-DG glycosylation AlphaScreen (IIH6); 0% Pro5, 100% B10-LARGE cell signal; activation, % at 10 µM; actives 0.22% (n = 360,000); AID 624168;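 active = activation of at least 8% versus controls, or a plate z-score of at least 8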;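 note: Pro5 are CHO cells carrying HIG-tagged alpha-DG that lacks glycosylation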
Rh123 counter = mitochondrial membrane potential, counter-screen. shares compounds with MPTP inh. isolated mitochondria, Rhodamine 123 fluorescence. inhibition, % at 10 µM. actives 78% (n = 5,000); in the data active = inhibition above about 22%
MPTP abs DR = MPTP inhibition, dose response swelling confirmation; IC50, µM; AID 651561; actives 58% (n = 780); shares compounds with MPTP inh; isolated mitochondria swelling, absorbance; in the data active = IC50 below about 20 µM
MPTP counter DR = counter-screen for mitochondrial permeability transition pore inhibitors, dose response; actives 49% (n = 780); isolated mitochondria counterscreen, fluorescence read-out; shares compounds with MPTP inh; IC50, µM; AID 651564; in the data active = IC50 below about 80 µM
A number is an active result; – = inactive; · = not tested or not shown. Most compounds without a hit are left out; they make up all but 3.7% or so of the library.

SMILES | procasp7 counter | proCasp3 act | GRIN3A LBD mod | MPTP inh | aDG glyco act | Rh123 counter | others
O=C(c1ccc(NC(=S)Nc2ccc(Cl)c(Cl)c2)cc1)N1CCCC1 | – | – | 15 | 103 | – | 92
CCOc1ccccc1NC(=O)c1ccc(OCC)c([N+](=O)[O-])c1 | – | – | – | – | – | ·
O=C(N/N=C/c1cc(Br)cc(Br)c1O)c1cccc(S(=O)(=O)N2CCOCC2)c1 | – | – | – | 69 | – | –
O=[N+]([O-])c1cc(-n2cnnn2)ccc1N1CCC(Cc2ccccc2)CC1 | – | – | – | 75.3 | – | 57.0
Oc1ccc(C[C@@H]2CNCCN2CCc2cc(C(F)(F)F)cc(C(F)(F)F)c2)cc1 | – | – | – | 94.0 | – | – | MPTP abs DR=4.26;MPTP counter DR=–
Cc1ccc(-n2cc(CNCCCn3ccnc3C)c(-c3ccc(F)cc3)n2)cc1 | – | – | – | 59.5 | – | –
CC(C)OC(=O)Cc1nc2sc(-c3ccccc3)cc2c(=O)[nH]1 | – | – | – | – | – | ·
O=c1oc2ccccc2c(NCc2ccccc2F)c1[N+](=O)[O-] | – | – | – | – | – | ·
COc1ccccc1Oc1cn[nH]c1-c1ccc(O)cc1O | – | – | – | – | – | ·
COc1cccc(COC(=O)C(Cc2ccccc2)NC(=O)c2ccco2)c1 (configuration not stated) | · | · | · | – | – | ·
CC(C)C[C@H]1CN([C@@H](Cc2ccc(O)cc2)CN2CCC[C@H]2CN2C(=O)C(=O)NC[C@@H]2Cc2ccc(O)cc2)C(=O)C(=O)N1CCc1ccccc1 | · | · | · | – | – | ·
Cc1ccc(-c2nc3ccc([N+](=O)[O-])cc3[nH]2)cc1 | – | – | 24.7 | 75.8 | – | 81.8
C=CCn1c(SCC(=O)c2c(N)n(C)c(=O)n(C)c2=O)nnc1-c1ccoc1C | – | – | – | – | – | ·
N#CCCn1nc(-c2ccc([N+](=O)[O-])cc2)cc1Nc1ccccc1NC(=O)C(F)(F)F | – | – | – | 92.9 | – | 91.4
CCc1ccccc1NCC(=O)Nc1ccc(Cl)c(C(F)(F)F)c1 | – | – | 20.6 | 68.7 | – | 86.4
O=C(Nc1ccc2c(c1)OCO2)Nc1ccc(F)cc1F | – | – | – | – | – | ·
Cc1nc2sccn2c1-c1csc(NCc2ccccc2)n1 | – | – | – | 58.4 | 5.9 | 67.4
Cc1ccc(C(=O)N2CCN(C34CC5CC(CC(C5)C3)C4)CC2)o1 | – | – | – | – | – | ·
COc1ccccc1C(O)c1ncc(-c2cccc(C(F)(F)F)c2)[nH]1 (configuration not stated) | · | · | · | – | – | ·
CCOc1ccc(NS(=O)(=O)c2ccc(NS(C)(=O)=O)cc2)cc1 | – | – | – | – | – | ·
O=S(=O)(c1ccc(NC(=S)Nc2ccc(OC(F)F)cc2)cc1)N1CCOCC1 | – | – | 26.1 | 98.3 | – | 90.2
CN(C)c1ccc(CNC(=O)C2(C)Cc3c(-c4cccc(C(F)(F)F)c4)ccnc3O2)cc1 (configuration not stated) | · | · | · | – | – | ·
S=C(NCc1ccco1)Nc1ccc(Oc2ccccc2)cc1 | – | – | – | 77.8 | – | 84.7
CCc1cc(/C(Cc2ccccn2)=N\O)c(O)cc1O | – | – | – | – | – | ·
O=C(Nc1cccc(Cl)c1)C1C2CCC3C(CCC21)C3(Cl)Cl (configuration not stated) | – | – | 14.0 | 98.7 | – | 95.6
SMILES | procasp7 counter | proCasp3 act | GRIN3A LBD mod | MPTP inh | aDG glyco act | Rh123 counter | others
O=C(c1ccc(S(=O)(=O)c2ccc(F)cc2)c([N+](=O)[O-])c1)N1CCCCCC1 | – | – | – | 78.3 | – | 67.8
COc1ccc(NC(=O)Cc2c(C)n(C(=O)c3ccc(Cl)cc3)c3ccc(OC)cc23)cc1 | – | – | – | – | – | ·
CCOC(=O)c1cccc(NC(=O)CCc2nc(-c3ccccc3F)no2)c1 | – | – | – | – | – | ·
COc1ccc(-n2cc(C(=O)c3cc(Cl)ccc3O)cc(C#N)c2=O)cc1 | – | – | – | – | – | ·
NC(=O)c1sc2nc(-c3cccnc3)ccc2c1N | – | – | – | – | – | ·
O=c1oc2ccccc2c(Nc2ccc(Cl)cc2)c1[N+](=O)[O-] | – | – | – | 56.5 | – | 82.5
CC(=O)N1CCN(S(=O)(=O)c2cccc(C(=O)OCc3ccc(C(C)(C)C)cc3)c2)CC1 | · | · | – | 90 | – | 90
CN1OC[C@@H]2CN(S(=O)(=O)c3ccccc3)[C@H](c3ccc(-n4ccnc4)cc3)C[C@@H]21 | · | · | · | – | – | ·
Cc1onc(-c2c(F)cccc2Cl)c1C(=O)OCc1cnc(Cl)s1 | – | – | – | 52.2 | – | – | MPTP abs DR=–;MPTP counter DR=65.7
Cc1cc([N+](=O)[O-])ccc1NC(=O)Nc1ccccc1F | – | – | – | 93.1 | – | 92.3
CC(C)N(CCC(=O)c1ccc2ccccc2c1)Cc1ccccc1 | – | – | – | 99 | – | –
Nc1ncnc2c1ncn2[C@@H]1O[C@H](C(=O)N2CCN(Cc3ccccn3)CC2)[C@@H](O)[C@H]1O | · | · | · | – | – | ·
Cc1ccc2c(c1)C1CN(C)CCC1N2C(=O)Nc1ccc(Cl)cc1 (configuration not stated) | · | · | – | 87.2 | – | 94.2
Cc1c(N/C(=N/S(=O)(=O)c2ccc(Cl)cc2)c2ccccc2)c(=O)n(-c2ccccc2)n1C | – | – | · | · | · | ·
COc1ccc(C)cc1Nc1n[n+](-c2ccccc2)c(-c2c(OC)ccc3ccccc23)s1 | – | – | – | 100 | – | 105
COc1cc([N+](=O)[O-])ccc1NC(=S)NCc1ccccn1 | – | – | – | – | – | ·
CCOC(=O)NC(NC(=S)Nc1ccccc1OC)C(Cl)(Cl)Cl (configuration not stated) | – | – | – | – | – | ·
C=CCOC(=O)C1=C(C)NC(=S)NC1c1cccs1 (configuration not stated) | – | – | – | – | – | ·
CC1CCCC(NC(=O)c2cccc(S(=O)(=O)N3CCOCC3)c2)C1C (configuration not stated) | · | · | · | – | – | ·
Cc1ccc2nc3c(c(Nc4ccc(O)cc4)c2c1)CCC3 | – | – | – | – | – | ·
COC(=O)c1sc2nc(-c3ccco3)ccc2c1N | – | – | – | – | – | ·
COc1ccc2[nH]c(=O)c(CN(Cc3cccs3)C(=S)Nc3ccccc3)cc2c1 | – | – | · | · | · | ·
COc1ccc([N+](=O)[O-])cc1N(CC(=O)NCCSc1ccc(C)cc1)S(C)(=O)=O | – | – | – | – | – | ·
Cc1ccccc1NC(=O)c1cc(C(=O)c2cc(Cl)ccc2O)cn(-c2ccccc2C)c1=O | – | – | 13.6 | 90.5 | – | 74.8
NC1=NC[C@@H](Cc2ccc(O)cc2)N1CCCCC1CCCCC1 | – | – | – | 59.8 | – | – | MPTP abs DR=9.62;MPTP counter DR=24.4
O=C(Nc1nc(-c2ccccn2)cs1)c1ccc(Br)s1 | – | – | 26.1 | 53.9 | – | –
CCn1c(-c2ccc(C(C)(C)C)cc2)n[nH]c1=S | – | – | – | 69.4 | – | – | MPTP abs DR=17.6;MPTP counter DR=26.3
